Source: ChEMBL document CHEMBL1137260, “Design and biological evaluation of novel tubulin inhibitors as antimitotic agents using a pharmacophore binding model with tubulin” (J Med Chem, 2006)

Legend:
Huh-7 = experiment: Antiproliferative activity against human Huh7 cells after 48 hrs; assay type: functional, cell-based; conditions: Huh-7, 48 h
How it was run: (§1)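 Cells kept in DMEM with 10% FBS/glutamine/antibiotics, 37 °C, 5% CO2; 2 × 10⁴ cells seeded, after 24 h exposed to compounds (0.01–100 µM) for 48 h. Part of the supernatant was removed, CellTiter 96 Aqueous reagent added, 2 h further incubation at 37 °C, absorbance at 490 nm read; IC50 derived. Huh7 is a hepatoma line, 293T renal epithelial.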

HEK-293T = experiment: Antiproliferative activity against human 293T cells after 48 hrs; assay type: functional, cell-based; how it was run: as §1
SNU-398 [1] = experiment: Cell cycle arrest in SNU398 cells by accumulation at G2/M phase at 5000 nM; assay type: functional, Homo sapiens
How it was run: (§2)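 SNU-398 hepatoma cells (5 × 10⁵) seeded, grown 24 h, then 48 h with compound or carrier alone. Harvested, PBS-washed twice, stained with a cell cycle analysis kit, analysed by flow cytometry; cell cycle phase percentages estimated, G2/M fraction reported.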

SNU-398 [2] = experiment: Cell cycle arrest in SNU398 cells by accumulation at G2/M phase at 50 nM; assay type: functional, Homo sapiens; how it was run: as §2
SNU-398 [3] = experiment: Cell cycle arrest in SNU398 cells by accumulation at G2/M phase at 500 nM; assay type: functional, Homo sapiens; how it was run: as §2
Tubulin = experiment: Inhibition of tubulin polymerization; assay type: protein-complex assay, Homo sapiens
How it was run: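 Tubulin polymerization kit used; components added to wells at 0 °C with 340 nm baselines, then assembly followed at 0 °C and 37 °C and measured turbidimetrically. Compounds tested at 0, 3, 10 and 30 µM; IC50 calculated from the polymerization data.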

Row | Compound | IC50 (Huh-7) | IC50 (Tubulin) | IC50 (HEK-293T) | Activity (SNU-398 [1]) | Activity (SNU-398 [2]) | Activity (SNU-398 [3])
1 | O=C(/C=C/c1cccc2ccccc12)c1ccc(NC(=O)c2cccs2)cc1 | > 100 µM | – | > 100 µM | – | – | –
2 | O=C(/C=C/c1ccccn1)c1ccc(NC(=O)c2ccco2)cc1 | 9.9 µM | – | 9.8 µM | 46.6% | 36.3% | 36.3%
3 | CCOc1ccc(C(C)(C)C(=O)Nc2ccc(C(=O)/C=C/c3ccccn3)cc2)cc1 | > 100 µM | – | > 100 µM | – | – | –
4 | CN(C)CC(=O)Nc1ccc(C(=O)/C=C/c2ccccn2)cc1 | 8.4 µM | 19.8 µM | 8.2 µM | 43% | 31.9% | 32.7%

The next lines start with results.

Row | IC50 (Huh-7) | IC50 (Tubulin) | Compound | IC50 (HEK-293T) | Activity (SNU-398 [1]) | Activity (SNU-398 [2]) | Activity (SNU-398 [3])
5 | 9.6 µM | 15.7 µM | CC(=O)Nc1ccc(C(=O)/C=C/c2ccccn2)cc1 | 13.7 µM | 43.3% | 37.7% | 37.1%
6 | 14.3 µM | > 30 µM | O=C(/C=C/c1ccccn1)c1ccccc1 [WR-190433] | 13.8 µM | – | – | –
